Screening results (PubChem)
ABCB6 inh MLPCN – human ABCB6 transporter inhibition | Q9NP58 | K562-ABCB6 porphyrin accumulation, flow cytometry, 1 h; active compounds read low | fluorescence ratio to DMSO, % at 10 µM | 0.19% of 360,000 active;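 active = fluorescence ratio to DMSO below 75%, the collection mean minus 3 SD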;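 note: signal is porphyrin accumulated inside mitochondria; 100% equals median channel fluorescence of DMSO control wells; lower ratio means ABCB6 inhibition with less porphyrin fluorescence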
Target sequence (Q9NP58 whole entry, looked up): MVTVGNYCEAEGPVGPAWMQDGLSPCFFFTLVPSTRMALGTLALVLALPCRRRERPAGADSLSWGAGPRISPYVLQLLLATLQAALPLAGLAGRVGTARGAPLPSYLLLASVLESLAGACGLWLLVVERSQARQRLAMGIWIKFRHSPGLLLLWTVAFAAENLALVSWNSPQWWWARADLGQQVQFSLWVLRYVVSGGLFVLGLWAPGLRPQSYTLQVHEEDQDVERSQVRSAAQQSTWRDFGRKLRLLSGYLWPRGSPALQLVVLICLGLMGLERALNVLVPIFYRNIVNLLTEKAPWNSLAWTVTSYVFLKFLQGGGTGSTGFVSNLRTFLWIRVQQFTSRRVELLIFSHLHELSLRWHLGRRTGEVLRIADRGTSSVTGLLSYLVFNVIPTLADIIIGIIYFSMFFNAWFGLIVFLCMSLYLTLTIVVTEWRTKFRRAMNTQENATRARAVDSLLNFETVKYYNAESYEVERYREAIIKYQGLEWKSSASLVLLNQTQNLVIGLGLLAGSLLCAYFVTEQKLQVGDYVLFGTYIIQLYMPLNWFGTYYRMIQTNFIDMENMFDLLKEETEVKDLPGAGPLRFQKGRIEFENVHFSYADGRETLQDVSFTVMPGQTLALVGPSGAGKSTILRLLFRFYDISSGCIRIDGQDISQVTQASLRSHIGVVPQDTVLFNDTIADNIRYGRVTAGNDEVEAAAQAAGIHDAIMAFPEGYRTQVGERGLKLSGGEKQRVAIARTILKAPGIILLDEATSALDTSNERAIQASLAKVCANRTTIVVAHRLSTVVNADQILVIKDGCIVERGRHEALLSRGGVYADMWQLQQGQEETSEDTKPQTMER
Xi reactivation – activators of X-chromosome reactivation in mouse fibroblasts | XiGFP mouse fibroblasts, % GFP-positive cells imaging, 3 d; cells co-treated with 5-aza-dC sensitizer; scaled so ellipticine positive control = 100% | 0.055% of 360,000 active | activation, % at 7.58 µM;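 active = mean normalized replicate activation at least 10% and every replicate at or above 10%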;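 note: 0% = median of on-plate neutral control wells and 100% = ellipticine 6 µM median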
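Material: XiGFP fibroblasts, SV40-immortalized. Buffer or medium: DMEM plus 5-aza-dC sensitizer. Compound: single concentration per compound, delivered by pin transfer. Times: 3 days compound exposure. Controls: ellipticine 6 µM.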
Myeloid diff 2 – promotes myeloid progenitor differentiation. calls only at 10 µM. AID 624256. ER-HoxA9 myeloid progenitors, lysozyme-GFP differentiation, flow cytometry. 1% of 360,000 active;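 active = normalized GFP-positive differentiation at or above the plate's own cutoff, the solvent-only control mean plus 3 SD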;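 note: cells exposed to compound for four days before flow analysis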
Myeloid diff – myeloid differentiation induction; shares compounds with Myeloid diff 2; calls only; ER-HoxA9 myeloid progenitors, GFP/Mac1 double-positive flow; 2% of 2,300 active; AID 651706;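 active = share of green or green-and-red cells above 9 and 9% in run 1 or 4 and 3% in run 2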
GFP autofluor – flagged as fluorescent in myeloid differentiation counter-screen; 7.4% of 2,300 active; ER-HoxA9 myeloid progenitors, no estrogen, GFP autofluorescence flow cytometry; vehicle wells 0%, positive control 100%; shares compounds with Myeloid diff 2; fluorescence response, % (test concentration not listed);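 active = over 5% cells positive for green fluorescent reporter, or over 2% positive for both it and APC stain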;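 note: range taken on the double positive population between DMSO and positive control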
The depositor's hits bear a star; i = inactive; u = inconclusive; x = no result given; + = active, no number. This excerpt belongs to a sample that is enriched for hits.

SMILES	ABCB6 inh MLPCN	Xi reactivation	Myeloid diff 2	Myeloid diff	GFP autofluor
C(=N\N(c1ccccc1)c1ccccc1)/c1ccc(N2CCOCC2)s1	95	0	+	i	0
O=C(Oc1c(CN2CCOCC2)cc(Cl)c2cccnc12)c1ccccc1Cl	236	1	u	x	x
O=C(NCCc1ccccc1)C1CCCN1C(=O)Nc1ccc(F)cc1 (stereo not given)	102	x	+	i	0
O=C(N[C@@H]1CC[C@H](CCn2cc(-c3ccccn3)nn2)O[C@H]1CO)c1ccc(F)cc1	x	0	x	x	x
CC(C)c1c(O)nc(SCCN2CCOCC2)[nH]c1=O	100	x	i	x	x
COc1ccccc1/C=C/C=C1\Oc2c(ccc(O)c2CN2CCN(CCO)CC2)C1=O	109	0	i	i	0
O=C(c1cccnc1)N1CC2(C1)[C@@H](c1ccccc1)[C@@H](CO)N2Cc1ccncc1	x	0	x	x	x
C[C@@H]1CN([C@@H](C)CO)S(=O)(=O)c2ccc(-c3cccnc3)cc2O[C@@H]1CN(C)C(=O)NC1CCCC1	x	0	x	x	x
C[C@@H]1CN([C@H](C)CO)C(=O)c2cc(NC(=O)Cc3cn(C)c4ccccc34)ccc2O[C@@H]1CN(C)C(=O)Nc1ccc(F)cc1	x	0	x	x	x
O=C(NCC(=O)N(Cc1ccccc1)C(C(=O)NC1CCCCC1)c1ccco1)c1ccco1 (stereo not given)	102	x	i	x	x
O=C(C[n+]1cc(Br)cc2ccccc21)c1ccc(Br)cc1	138	0	i	x	x
CC(=O)/C(N=Nc1ccc(C(=O)O)cc1[N+](=O)[O-])=C(\C)O	99	0	i	x	x
CCNC(=O)[C@@H]1[C@@H](CO)[C@@H]2Cn3c(ccc(-c4ccc(F)cc4)c3=O)[C@@H]2N1C	x	0	x	x	x
CS(=O)(=O)N1CCN(C(=O)c2ccc(Cl)s2)CC1	103	0	i	x	x
CCNC(=O)C[C@@H]1C=C[C@@H](NS(=O)(=O)c2ccc(F)cc2)[C@H](CO)O1	x	0	x	x	x
COc1ccc(S(=O)(=O)N(C)C[C@@H]2Oc3ccc(NC(=O)Nc4ccc(C(F)(F)F)cc4)cc3CC(=O)N([C@@H](C)CO)C[C@@H]2C)cc1	x	1	x	x	x
C[C@H]1CN([C@@H](C)CO)C(=O)c2cc(NC(=O)CCC(F)(F)F)ccc2O[C@@H]1CN(C)C(=O)Nc1ccc2c(c1)OCO2	x	-1	x	x	x
COc1ccc(O)c(CN2CCCC(N3CCN(c4ccc(F)cc4)CC3)C2)c1 (stereo not given)	96	0	i	x	x
CO[C@@H]1CN(C)C(=O)c2ccc(NC(=O)Nc3ccccc3F)cc2OC[C@H](C)NC[C@H]1C	x	0	x	x	x
CCOC(=O)[C@H]1[C@H]2COc3cc(OC)ccc3[C@@H]2N2C(=O)CN(CCc3c[nH]c4ccccc34)C(=O)[C@@]12C	100	0	i	i	0
CS(=O)(=O)N1CCC(C(=O)Nc2cc(Cl)c(Cl)cc2Cl)CC1	128	0	i	i	2
C[C@@H]1CN([C@H](C)CO)C(=O)c2cc(NC(=O)CCCN(C)C)ccc2O[C@@H](C)CCCCO[C@H]1CN(C)Cc1ccccc1	x	0	x	x	x
CCN(CC)S(=O)(=O)c1cc(C(=O)OC)ccc1Cl	99	x	i	x	x
CN1C[C@@H](O)COC[C@@H]2O[C@@H](CC(=O)N3CCN(c4ccccc4)CC3)CC[C@H]21	x	0	x	x	x
CCCNC(=O)N[C@@H]1C=C[C@H](CC(=O)NC2CCC2)O[C@@H]1CO	x	0	x	x	x
SMILES	ABCB6 inh MLPCN	Xi reactivation	Myeloid diff 2	Myeloid diff	GFP autofluor
COc1ccc2c3c(n(C)c2c1)[C@@H](CO)N(C(=O)c1cccnc1)CC31CN(S(C)(=O)=O)C1	x	0	x	x	x
CCOCCn1c(CN(Cc2ccccc2)Cc2ccccc2)nc2c1c(=O)[nH]c(=O)n2C	102	x	+	i	0
CCSc1ncc(/C=N/Nc2ccc([N+](=O)[O-])cc2)n1C	100	x	i	x	x
CCCCOc1ccc(C(O)(CCC)CCN2CCOCC2)cc1 (stereo not given)	94	0	i	i	0
CSc1cccc(NC(=O)c2cnccn2)c1	98	x	i	x	x
O=c1cc(-c2ccc(O)cc2)oc2c1ccc1ccccc12	98	-1	i	x	x
COc1ccc(-c2ccc([C@H]3[C@@H](CO)N4CCCCN(S(=O)(=O)c5cccs5)C[C@@H]34)cc2)cc1	x	0	x	x	x
Cc1noc(C)c1NC(=O)N(C)C[C@H]1OCCCC[C@@H](C)Oc2ccc(NC(=O)c3ccncc3)cc2C(=O)N([C@@H](C)CO)C[C@@H]1C	x	0	x	x	x
COc1cccc(C(=O)Nc2ccc3c(c2)C(=O)N(C)C[C@@H](OC)[C@H](C)CN(CC2CC2)[C@@H](C)CO3)c1	x	0	x	x	x
CNCCCOc1ccc(C)cc1OC	101	0	i	i	0
CCOc1cc(C)c(S(=O)(=O)Nc2ccc(Cl)cn2)cc1C	93	x	i	i	0
Cc1ccc(S(=O)(=O)Nc2ccc3c(c2)C(=O)N([C@H](C)CO)C[C@H](C)[C@H](CN(C)CC2CCCCC2)OCCCC[C@H](C)O3)cc1	x	0	x	x	x
COc1cccc(S(=O)(=O)Nc2ccc3c(c2)C(=O)N(C)[C@H]2CC[C@H](CC(=O)NCC4CCCCC4)O[C@H]2CO3)c1	x	0	x	x	x
CCOC(=O)c1cc2c(c(-c3ccccc3)n1)[C@@H](CCO)N(S(=O)(=O)C(C)(C)C)C2	104	0	i	i	1
CNC(=O)C[C@H]1CC[C@H]2[C@H](COc3ccc(NC(=O)C4CC4)cc3C(=O)N2C)O1	x	0	x	x	x
CCCCN1C(=O)C(CC(=O)NCc2ccco2)CC(C(=O)N(CC)CC)=C1C (stereo not given)	93	0	i	x	x
O=C(Nc1cc(F)ccc1F)N[C@H]1C=C[C@H](CC(=O)N2CCc3ccccc3C2)O[C@@H]1CO	x	0	x	x	x
Cc1cc(C(=O)OCC(N)=O)c(C)n1-c1ccccc1	101	0	i	x	x
O=C(COC(=O)c1cnccn1)c1ccc(OC(=O)c2ccccc2)cc1	113	x	i	x	x
CSc1nsc(/C=C/Nc2ccc(C)c(C)c2)c1C#N	122	1	i	x	x
O=C(Nc1cccs1)Nc1c(F)c(F)c(F)c(F)c1F	102	0	i	x	x
COC(=O)c1ccc(NC(=O)c2ccc(NS(=O)(=O)c3cccc4cccnc34)cc2)cc1	104	x	i	x	x
C[C@H]1CN([C@@H](C)CO)C(=O)c2cccc(NC(=O)Nc3ccccc3)c2O[C@H]1CN(C)Cc1ccncc1	x	0	x	x	x
Cc1cc(C)c(C)c(S(=O)(=O)N2CCC(C(=O)Nc3ccc(S(=O)(=O)N4CCOCC4)cc3)CC2)c1C	99	0	i	i	0
